Test results reported in ChEMBL document CHEMBL1133533 (J Med Chem, 2000).
pEC50, pKi: −log10 of the molar value.

How the values were obtained:
D(2) dopamine receptor [1] = biological target: T1, D(2) dopamine receptor (Homo sapiens, UniProt P14416); assay: Displacement of [3H]spiperone from human Dopamine receptor D2L expressed in CHO cells; format: cell-based
D(2) dopamine receptor [2] = biological target: T1, D(2) dopamine receptor; assay: Displacement of [3H]spiperone from human Dopamine receptor D2S expressed in CHO cells; format: cell-based
How it was run: (§1)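 Membranes from CHO cells stably expressing human D2short, D3 or D4.4 receptor, 5-25 µg protein/tube, competing against [3H]spiperone. Eight concentrations in triplicate, 2-4 independent experiments. Sigmoid nonlinear fit gives IC50, converted to Ki by Cheng-Prusoff; reported as mean ± SEM; Hill slopes fit a one-site model.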

D(3) dopamine receptor = D(3) dopamine receptor (Homo sapiens, UniProt P35462); assay: Displacement of [3H]spiperone from human Dopamine receptor D3 expressed in CHO cells; format: cell-based; how it was run: as §1
D(4) dopamine receptor [3] = biological target: T2, D(4) dopamine receptor (Homo sapiens, UniProt P21917); assay: Displacement of [3H]spiperone from human Dopamine receptor D4.4 expressed in CHO cells; format: cell-based; how it was run: as §1
T2 sequence (P21917 whole entry): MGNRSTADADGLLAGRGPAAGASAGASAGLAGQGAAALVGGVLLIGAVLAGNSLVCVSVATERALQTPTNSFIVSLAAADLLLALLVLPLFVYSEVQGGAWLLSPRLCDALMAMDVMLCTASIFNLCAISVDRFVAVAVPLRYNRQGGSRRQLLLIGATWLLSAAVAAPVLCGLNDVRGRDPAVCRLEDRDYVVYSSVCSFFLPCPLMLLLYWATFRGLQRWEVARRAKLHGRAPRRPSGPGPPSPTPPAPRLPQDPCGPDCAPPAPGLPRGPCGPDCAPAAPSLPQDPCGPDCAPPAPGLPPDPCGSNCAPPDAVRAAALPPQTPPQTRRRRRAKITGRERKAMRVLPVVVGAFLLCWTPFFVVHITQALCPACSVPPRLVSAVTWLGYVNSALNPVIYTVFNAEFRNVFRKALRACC

D(1A) dopamine receptor [4] = biological target: T3, D(1A) dopamine receptor (Bos taurus, UniProt Q95136); assay: Displacement of [3H]SCH-23390 from Dopamine receptor D1 of bovine striatal membranes
D(1A) dopamine receptor [5] = biological target: T3, D(1A) dopamine receptor; assay: Binding affinity against Dopamine receptor D1 from bovine striatal membranes using [3H]SCH-23390 as radioligand
How it was run: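 Bovine striatal membranes, 25 µg protein/tube, competing against [3H]SCH 23390 (Kd 0.27-0.32 nM). Eight concentrations in triplicate, 2-4 independent experiments. Sigmoid nonlinear fit gives IC50, converted to Ki by Cheng-Prusoff; reported as mean ± SEM.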

D(4) dopamine receptor [6] = biological target: T2, D(4) dopamine receptor; assay: (§2) Effective dose was measured by the stimulation of mitogenesis at dopamine D4.2 receptor; format: functional
How it was run: (§3)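 CHO10001A cells stably expressing human D4.2 receptor, seeded at 10 000 cells/well and grown 75 h in medium with 10% FCS. Cells rinsed with serum-free medium, then given seven concentrations (final 0.001-1000 nM) for 16-18 h. [3H]thymidine 0.25 µCi/well added for 2 h at 37 °C, then filter harvest and counting. Quadruplicates, 6 experiments, normalized mean curve; EC50 from mean curves.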

[7] = biological target: T4, D(4) dopamine receptor (Homo sapiens) (UniProt P21917); assay: Agonistic effect was measured by the stimulation of mitogenesis at dopamine D4.2 receptor; format: functional; how it was run: as §3
T4 sequence (whole entry): T2 sequence (P21917 whole entry)

[8] = biological target: T4, D(4) dopamine receptor (Homo sapiens); assay: as §2; format: functional; how it was run: as §3

T1 sequence (P14416 whole entry): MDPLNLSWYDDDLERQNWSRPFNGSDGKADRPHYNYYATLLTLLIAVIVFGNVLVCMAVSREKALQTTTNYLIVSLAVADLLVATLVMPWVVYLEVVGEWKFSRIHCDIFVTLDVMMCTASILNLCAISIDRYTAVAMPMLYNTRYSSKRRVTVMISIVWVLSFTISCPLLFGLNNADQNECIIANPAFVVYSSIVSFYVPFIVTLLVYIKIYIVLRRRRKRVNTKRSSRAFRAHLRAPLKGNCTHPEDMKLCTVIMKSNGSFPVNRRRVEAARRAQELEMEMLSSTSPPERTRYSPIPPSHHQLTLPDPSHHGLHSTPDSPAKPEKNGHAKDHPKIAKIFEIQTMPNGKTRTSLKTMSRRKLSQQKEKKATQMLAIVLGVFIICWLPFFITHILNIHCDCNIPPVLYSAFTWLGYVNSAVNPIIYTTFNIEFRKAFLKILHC
T3 sequence (Q95136 whole entry): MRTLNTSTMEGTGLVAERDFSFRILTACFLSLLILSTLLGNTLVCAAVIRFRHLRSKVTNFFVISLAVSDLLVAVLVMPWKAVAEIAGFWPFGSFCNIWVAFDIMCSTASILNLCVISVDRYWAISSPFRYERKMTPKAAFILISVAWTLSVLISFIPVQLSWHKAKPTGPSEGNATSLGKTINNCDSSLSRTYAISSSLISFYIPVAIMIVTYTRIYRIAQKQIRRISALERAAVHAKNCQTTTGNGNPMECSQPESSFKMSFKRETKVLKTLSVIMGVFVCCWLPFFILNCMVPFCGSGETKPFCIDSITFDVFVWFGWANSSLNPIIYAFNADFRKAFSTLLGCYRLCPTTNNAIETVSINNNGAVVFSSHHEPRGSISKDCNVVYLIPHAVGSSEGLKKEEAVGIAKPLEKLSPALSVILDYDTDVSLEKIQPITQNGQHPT
Sequence of D(3) dopamine receptor (P35462 whole entry): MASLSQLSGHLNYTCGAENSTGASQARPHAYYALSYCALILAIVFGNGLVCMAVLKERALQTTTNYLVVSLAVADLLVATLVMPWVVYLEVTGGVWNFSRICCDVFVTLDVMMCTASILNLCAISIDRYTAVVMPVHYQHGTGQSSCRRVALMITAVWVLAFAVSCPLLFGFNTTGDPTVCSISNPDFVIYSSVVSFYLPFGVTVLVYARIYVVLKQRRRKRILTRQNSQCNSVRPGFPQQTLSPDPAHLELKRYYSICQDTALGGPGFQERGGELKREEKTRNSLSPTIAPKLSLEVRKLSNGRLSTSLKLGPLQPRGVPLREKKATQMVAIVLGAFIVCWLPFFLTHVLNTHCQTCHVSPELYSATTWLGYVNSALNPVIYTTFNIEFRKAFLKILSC

| SMILES | pKi (D(2) dopamine receptor [1]) | pKi (D(2) dopamine receptor [2]) | pKi (D(3) dopamine receptor) | pKi (D(4) dopamine receptor [3]) | pKi (D(1A) dopamine receptor [4]) | pKi (D(1A) dopamine receptor [5]) | pEC50 (D(4) dopamine receptor [6]) | Effect [7] | ED50 [8] |
| --- | --- | --- | --- | --- | --- | --- | --- | --- | --- |
| N#Cc1ccc2[nH]cc(CN3CCN(c4ccc(Cl)c(Cl)c4)CC3)c2c1 | 6.10 | 6.32 | 6.06 | 7.66 | 6.35 | – | – | – | – |
| N#Cc1ccc2[nH]cc(CN3CCN(c4ccc(F)cc4)CC3)c2c1 | 5.62 | 5.74 | 5.28 | 6.96 | 6.31 | – | – | – | – |
| N#Cc1ccc2[nH]cc(CN3CCN(c4ccccc4Cl)CC3)c2c1 | 5.85 | 6.27 | 6.26 | 7.77 | 6.29 | – | – | – | – |
| N#Cc1ccc2cc(CN3CCN(c4ccccc4)CC3)[nH]c2c1 | 5.25 | 5.60 | 5.51 | 8.44 | – | 5.28 | – | – | – |
| N#Cc1ccc2[nH]c(CN3CCN(c4ccc(Cl)c(Cl)c4)CC3)cc2c1 | 4.37 | 4.44 | 4.70 | 8.12 | – | 4.96 | – | – | – |
| N#Cc1ccc2cc(CN3CCN(c4ccccc4Cl)CC3)[nH]c2c1 | – | – | 6.04 | 8.47 | – | 5.72 | – | – | – |
| N#Cc1ccc2[nH]c(CN3CCN(c4ccc(F)cc4)CC3)cc2c1 | 4.55 | 4.72 | 4.82 | 9.00 | – | 5.07 | 8.03 | 30% | – |
| N#Cc1ccc2[nH]cc(CN3CCN(c4ccc(Cl)cc4)CC3)c2c1 | 5.37 | 5.59 | 5.19 | 7.54 | 6.26 | – | – | – | – |
| N#Cc1ccc2cc(CN3CCN(c4ccc(Cl)c(Cl)c4)CC3)[nH]c2c1 | 5.70 | 5.85 | 4.48 | 8.05 | – | 6.06 | – | – | – |
| N#Cc1ccc2[nH]cc(CN3CCN(c4ccccc4)CC3)c2c1 | 4.47 | 5.46 | 5.36 | 7.30 | 5.52 | – | – | – | – |
| N#Cc1ccc2[nH]c(CN3CCN(c4ccc(Cl)cc4)CC3)cc2c1 | 5.10 | 5.12 | 4.89 | 8.68 | – | 5.28 | – | – | – |
| N#Cc1ccc2[nH]c(CN3CCN(c4ccccc4)CC3)cc2c1 | 5.51 | 6.54 | 5.77 | 9.28 | 4.89 | – | – | 35% | 1.5 nM |
| N#Cc1ccc2[nH]c(CN3CCN(c4ccccc4Cl)CC3)cc2c1 | 5.64 | 6.02 | 5.77 | 8.85 | 5.12 | – | – | – | – |
